Experiment [1] in a line: thallium flux activation in parental CHO cells, counter-screen for KCNQ1 potentiator project (AID 493006;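 active = duplicate-averaged activation above buffer control mean plus 5 SD of those controls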). The settings on record: parental CHO-K1 cells, FluxOR thallium flux, at 10 µM; hits give high values. The gist of the method: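 Assay system: Untransfected host CHO-K1 cells with FluxOR thallium dye | Probe or stimulus: Potassium/thallium depolarization pulse | Schedule: Overnight 37 °C plating, 90 min RT dye, 20 min compound | Detection: Kinetic thallium-flux fluorescence | Read-out: Max-minus-min fluorescence over baseline, percent of buffer-to-R-L3 span | Benchmarks: Low control buffer, high control R-L3 activator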
Background: A counterscreen serves to expose hits that act by an unwanted route or on another target.

Experiment [2] has as its target Potassium voltage-gated channel subfamily KQT member 1 (Homo sapiens) (UniProt P51787). Put plainly: KCNQ1 potassium channel potentiators, confirmation, FluxOR thallium flux, CHO cells, duplicates (AID 493007;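 active = potentiation averaged over duplicate wells exceeding buffer-only control mean by more than 3 SD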;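 for outcome: cells depolarized by a potassium plus thallium sulfate stimulus after compound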). The settings on record: KCNQ1 cell line, FluxOR thallium flux fluorescence, at 10 µM; hits give high values, % of reference activator effect, buffer zero. The gist of the method: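 Material: KCNQ1-expressing CHO cell line; Incubation: FluxOR dye loading 90 min, compound exposure 20 min, room temperature; Detection: FluxOR Tl+ flux fluorescence, 10 s baseline plus 110 s recording; Read-out: percent activation between buffer and R-L3 responses; Control set: buffer-only wells as 0% and R-L3 activator as 100%; Replication: duplicate wells per compound.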

Experiment [3] concerns the target Potassium voltage-gated channel subfamily KQT member 2 (Rattus norvegicus) (UniProt O88943). Put plainly: rat KCNQ2 channel potentiation, selectivity assay for KCNQ1 potentiator project, KCNQ2-CHO-K1 cells (AID 493009).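 Note: assay conditions were tuned for KCNQ1 rather than KCNQ2 modulators; signal is max minus min fluorescence divided by baseline after thallium stimulus.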 The settings on record: FluxOR thallium flux fluorescence, at 10 µM; hits give high values, scaled: buffer 0, activator control 100.
The target in experiment [4] is Potassium voltage-gated channel subfamily KQT member 1 (Homo sapiens) (UniProt P51787). Put plainly: KCNQ1 channel current potentiators, confirmation, orthogonal assay for KCNQ1 potentiator project, IonWorks patch clamp, KCNQ1-CHO cells (AID 493184;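 active = current rise at least 3 SD above the untreated control mean in each of two repeat wells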). The settings on record: automated patch clamp current, at 10 µM; hits give high values. The gist of the method: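 assay system = KCNQ1-expressing CHO cells | medium = external bath solution at pH 7.4 | probe or stimulus = 2,000 ms depolarization, -90 to +40 mV | compound dosing = 10 µM final, single point | measured by = automated voltage clamp, amphotericin B perforated patch | measure = percent current increase versus pre-compound level | replication = duplicates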
Chain of Potassium voltage-gated channel subfamily KQT member 1 (Homo sapiens) (P51787 whole entry, looked up): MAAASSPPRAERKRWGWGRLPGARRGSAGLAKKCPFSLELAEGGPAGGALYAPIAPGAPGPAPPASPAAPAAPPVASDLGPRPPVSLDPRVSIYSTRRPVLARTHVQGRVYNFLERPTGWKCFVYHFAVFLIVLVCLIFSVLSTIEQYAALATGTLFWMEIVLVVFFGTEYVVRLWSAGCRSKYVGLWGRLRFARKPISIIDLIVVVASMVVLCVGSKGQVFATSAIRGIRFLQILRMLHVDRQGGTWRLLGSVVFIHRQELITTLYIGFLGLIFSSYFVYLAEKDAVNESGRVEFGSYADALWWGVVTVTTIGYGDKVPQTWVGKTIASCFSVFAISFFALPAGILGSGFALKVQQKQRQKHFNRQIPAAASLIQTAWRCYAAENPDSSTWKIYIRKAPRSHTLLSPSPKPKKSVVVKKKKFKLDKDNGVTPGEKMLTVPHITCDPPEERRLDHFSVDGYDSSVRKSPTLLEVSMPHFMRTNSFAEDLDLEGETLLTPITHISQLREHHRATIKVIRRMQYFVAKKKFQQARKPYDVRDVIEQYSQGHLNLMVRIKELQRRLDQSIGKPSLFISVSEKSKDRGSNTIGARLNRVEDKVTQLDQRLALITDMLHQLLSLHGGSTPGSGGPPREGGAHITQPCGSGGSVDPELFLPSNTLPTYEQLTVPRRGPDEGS

For 30 compounds, activation, potentiation and outcome results are on record in PubChem BioAssay.

SMILES strings stand for the structures. Calls of active or inactive are those of the source.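 Rule for the calls, unless noted: active = mean duplicate potentiation above the buffer control mean plus 5 SD of buffer wells; inactive = the rest.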

Chain of Potassium voltage-gated channel subfamily KQT member 2 (Rattus norvegicus) (O88943 whole entry, looked up): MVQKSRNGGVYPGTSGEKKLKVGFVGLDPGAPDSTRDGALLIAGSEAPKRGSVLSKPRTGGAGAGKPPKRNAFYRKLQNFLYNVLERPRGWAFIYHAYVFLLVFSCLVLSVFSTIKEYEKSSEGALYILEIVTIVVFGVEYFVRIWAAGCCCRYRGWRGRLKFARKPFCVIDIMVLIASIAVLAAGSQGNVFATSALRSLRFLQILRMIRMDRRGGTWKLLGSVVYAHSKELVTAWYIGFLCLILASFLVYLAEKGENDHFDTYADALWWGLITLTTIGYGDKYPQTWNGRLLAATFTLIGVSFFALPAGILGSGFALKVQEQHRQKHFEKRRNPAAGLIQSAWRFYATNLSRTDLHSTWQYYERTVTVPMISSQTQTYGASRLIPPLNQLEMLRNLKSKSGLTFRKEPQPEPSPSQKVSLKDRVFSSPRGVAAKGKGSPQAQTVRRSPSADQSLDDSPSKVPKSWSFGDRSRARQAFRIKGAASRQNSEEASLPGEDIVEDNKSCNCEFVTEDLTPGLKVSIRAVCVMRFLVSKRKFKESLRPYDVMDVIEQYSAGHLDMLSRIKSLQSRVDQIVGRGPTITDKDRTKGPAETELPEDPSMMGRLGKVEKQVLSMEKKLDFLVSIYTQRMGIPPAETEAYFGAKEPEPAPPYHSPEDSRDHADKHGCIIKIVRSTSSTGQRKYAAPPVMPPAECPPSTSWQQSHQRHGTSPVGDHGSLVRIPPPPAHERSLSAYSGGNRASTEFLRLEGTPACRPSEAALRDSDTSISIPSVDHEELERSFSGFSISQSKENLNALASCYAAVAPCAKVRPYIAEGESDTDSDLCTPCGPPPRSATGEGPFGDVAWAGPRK

`O=C(Nc1ccc2[nH]c(=S)sc2c1)Nc1ccccc1F`: in experiment [1], the activation is 150% (active). The potentiation in experiment [2] was 68% (active); in experiment [3], 240% (active). The result in experiment [4] was inactive.
The corresponding values for `COc1ccc(C(=O)NC(=S)N2CCC(C)CC2)cc1Br` are 185% (active), 90% (active), 290% (active) and “inactive”.
Regarding `Cc1cc(NC(=O)CSc2cn(CCNC(=O)c3ccc(F)cc3)c3ccccc23)no1`, the result in experiment [1], in experiment [2], in experiment [3] and in experiment [4] was inactive.
For the compound `O=c1[nH]cc(-c2ccccc2)c(=O)[nH]1`, the result in experiment [1], in experiment [2], in experiment [3] and in experiment [4] was inactive.
Take `CCOC(=O)Cn1nc(-c2ccc(F)cc2)cc(Cc2ccccc2)c1=O`: the result in experiment [1], in experiment [2], in experiment [3] and in experiment [4] was inactive.
Turning to `CC(=O)NC1=C(NC2CCS(=O)(=O)C2)C(=O)c2ccccc2C1=O` (stereo not given), the result in experiment [1], in experiment [2], in experiment [3] and in experiment [4] was inactive.
Consider `CCOC(=O)c1sc(N2N=C(C)C(N=Nc3cccc(C)c3)C2=O)nc1C` (stereo not given), for which the result in experiment [1] and in experiment [4] was inactive. Besides, the potentiation was 31% (active) in experiment [2] and 148% (active) in experiment [3].
In the case of `COc1cccc2sc(Nc3nnc(-c4ccccc4Cl)o3)nc12`, the result in experiment [1], in experiment [3] and in experiment [4] was inactive. Also, the potentiation in experiment [2] is 112% (active).
Regarding `CCCn1c(=S)[nH]c2sc3c(c2c1=O)CCCC3`, in experiment [1], the activation is 418% (active). The potentiation was 158% (active) in experiment [2] and 434% (active) in experiment [3]. The outcome in experiment [4] was inactive.
The corresponding values for `Cc1ccc(N=Cc2cc(Br)cc(Cl)c2O)cc1` are 201% (active), 19% (active), 142% (active) and “inactive”.
Consider `Cc1ccc(C(=O)NCCC(=O)NCc2cc(=O)n(C)c(=O)n2C)cc1`, for which the outcome in experiment [1], in experiment [2], in experiment [3] and in experiment [4] was inactive.
As for `COC(=O)C1=C(C)NC(C)=C(C(=O)OC)C1c1ccccc1[N+](=O)[O-]`, the result in experiment [1], in experiment [2], in experiment [3] and in experiment [4] was inactive.
Consider `Cc1ccccc1OCc1nnc(SCCN2CCCC2)n1-c1ccccc1`, for which the outcome in experiment [1], in experiment [2], in experiment [3] and in experiment [4] was inactive.
On to `Cc1noc(C)c1S(=O)(=O)Nc1ccc(C#N)cc1`, for which the result in experiment [1], in experiment [2], in experiment [3] and in experiment [4] was inactive.
For `CCN(CC)C(=O)c1[nH]cnc1C(=O)NCC(=O)OC(C)(C)C`, the outcome in experiment [1], in experiment [2], in experiment [3] and in experiment [4] was inactive.
For the compound `Cc1ccccc1C(=O)NNC(=O)C(=O)Nc1cccc(Cl)c1C`, the activation in experiment [1] is 346% (active). Moreover, the results for the potentiation in experiment [2] and in experiment [3] were 168% (active) and 406% (active), respectively. Besides, the outcome in experiment [4] was inactive.
Turning to `CN(C)CC1CCCCC1OC(=O)/C=C/c1ccc(Cl)cc1Cl` (stereo not given), the result in experiment [1], in experiment [2], in experiment [3] and in experiment [4] was inactive.
Take `CCOC(=O)c1c(-c2ccccc2)oc2ccc(O)c(CN3CCN(C)CC3)c12`: the result in experiment [1], in experiment [2], in experiment [3] and in experiment [4] was inactive.
`CC1CCN(c2ccccc2NC(=S)NC(=O)c2cccs2)CC1`: the activation in experiment [1] is 139% (active). The potentiation in experiment [2] is 54% (active). Also, the result in experiment [3] and in experiment [4] was inactive.
As for `CCOC(=O)c1sc(NC(=S)NC(=O)c2ccco2)nc1C`, the activation in experiment [1] is 142% (active). Further, the potentiation in experiment [2] was 37% (active); in experiment [3], 157% (active). In experiment [4], the outcome was inactive.
With `CC(=O)c1c(-c2ccccc2)c2cc([N+](=O)[O-])ccc2[nH]c1=O`, the outcome in experiment [1], in experiment [2], in experiment [3] and in experiment [4] was inactive.
Turning to `Cn1c(=O)n(CCc2ccccc2)c2ccccc21`, the outcome in experiment [1], in experiment [2], in experiment [3] and in experiment [4] was inactive.
In the case of `Cc1ccc(S(=O)(=O)N2CCN(C(=O)CCC(=O)OCC(=O)Nc3cccc(C#N)c3)CC2)cc1`, the outcome in experiment [1], in experiment [2], in experiment [3] and in experiment [4] was inactive.
For `COc1ccc(-n2c(C)cc(C(=O)CCl)c2C)cc1`, the outcome in experiment [1], in experiment [2], in experiment [3] and in experiment [4] was inactive.
On to `Cc1nc2ccccn2c1C(=O)N/N=C/c1ccccc1`, for which the outcome in experiment [1], in experiment [2], in experiment [3] and in experiment [4] was inactive.
For `COC(=O)c1cnn(-c2ccc(Cl)cc2)c1/C=N/NC(N)=S`, the result in experiment [1], in experiment [2], in experiment [3] and in experiment [4] was inactive.
Consider `O=c1c2cc(Cl)ccc2nc(-c2ccc([N+](=O)[O-])cc2)n1O`, for which the activation in experiment [1] was 445% (active). Further, the potentiation was 193% (active) in experiment [2] and 456% (active) in experiment [3]. Also, the outcome in experiment [4] was inactive.
In the same order, the values of `Cc1ccc(NC(=S)N/N=C2/CCCCc3ccccc32)cc1` are 274% (active), 324% (active), 484% (active) and “inactive”.
In the same order, the values of `O=C1OC(c2ccc(F)cc2)=N/C1=C\c1ccc(Br)o1` are 228% (active), 80.5% (active), 266% (active) and “inactive”.
For `C/C(Cl)=C\Cn1c(O)c(N=NC(N)=S)c2cc(Br)ccc21`, the result in experiment [1], in experiment [3] and in experiment [4] was inactive. For the same compound, the potentiation in experiment [2] is 70.5% (active).
